Measurements reported in ChEMBL document CHEMBL4834399, “Pharmacokinetics of Eleven Kratom Alkaloids Following an Oral Dose of Either Traditional or Commercial Kratom Products in Rats” (J Nat Prod, 2021).
pKi: −log10 of the molar value.

Legend:
[1] = Stability of the compound in rat plasma assessed as drug recovery; type: ADME, cell-free
[2] = Stability of the compound in water-methanol mixture (1:1) assessed as drug recovery; type: physicochemical; settings: buffer
[3] = AUC(0 to 24 hrs) in Sprague-Dawley rat plasma at 5.73 mg/kg, po administered as LKT formulation measured for 24 hrs by UPLC-MS/MS analysis; type: ADME, organism-based; design: route oral, time 24 hrs, dose 5.73 mg/kg
[4] = Tmax in Sprague-Dawley rat plasma at 9.6 mg/kg, po administered as OPMS liquid formulation measured for 24 hrs by UPLC-MS/MS analysis; type: ADME, organism-based
Method in brief: (§1)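 Jugular-cannulated male SD rats (225 ± 25 g, n = 4) were fasted 12–16 h and given one oral gavage of LKT (366 mg/kg) or OPMS liquid (0.8 mL/kg) in water at 4 mL/kg, with dosing normalized to MTG human equivalent dose. Plasma was sampled from predose to 24 h and measured by UPLC–MS/MS (LLOQ 1 ng/mL). Cmax and Tmax were read from the observed data; Cmax/dose was also reported. Mean ± SEM.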

[5] = Cmax in Sprague-Dawley rat plasma at 9.6 mg/kg, po administered as OPMS liquid formulation measured for 24 hrs by UPLC-MS/MS analysis; type: ADME, organism-based; design: route oral, dose 9.6 mg/kg, time 24 hrs; method in brief: as §1
[6] = AUC(0 to 24 hrs) in Sprague-Dawley rat plasma at 9.6 mg/kg, po administered as OPMS liquid formulation measured for 24 hrs by UPLC-MS/MS analysis; type: ADME, organism-based; design: route oral, time 24 hrs, dose 9.6 mg/kg
[7] = Dose normalized AUC(0 to 24 hrs) in Sprague-Dawley rat plasma at 9.6 mg/kg, po administered as OPMS liquid formulation measured for 24 hrs by UPLC-MS/MS analysis; type: ADME, organism-based; settings: in vivo
[8] = Dose normalized Cmax in Sprague-Dawley rat plasma at 9.6 mg/kg, po administered as OPMS liquid formulation measured for 24 hrs by UPLC-MS/MS analysis; type: ADME, organism-based; settings: in vivo; method in brief: as §1
[9] = Tmax in Sprague-Dawley rat plasma at 5.73 mg/kg, po administered as LKT formulation measured for 24 hrs by UPLC-MS/MS analysis; type: ADME, organism-based; method in brief: as §1
[10] = Cmax in Sprague-Dawley rat plasma at 5.73 mg/kg, po administered as LKT formulation measured for 24 hrs by UPLC-MS/MS analysis; type: ADME, organism-based; design: route oral, dose 5.73 mg/kg, time 24 hrs; method in brief: as §1
[11] = Dose normalized Cmax in Sprague-Dawley rat plasma at 5.73 mg/kg, po administered as LKT formulation measured for 24 hrs by UPLC-MS/MS analysis; type: ADME, organism-based; settings: in vivo; method in brief: as §1
[12] = Dose normalized AUC(0 to 24 hrs) in Sprague-Dawley rat plasma at 5.73 mg/kg, po administered as LKT formulation measured for 24 hrs by UPLC-MS/MS analysis; type: ADME, organism-based; settings: in vivo
Cytochrome P450 2D6 = Cytochrome P450 2D6 (Homo sapiens, UniProt P10635); assay: Inhibition of CYP2D6 in human liver microsomes assessed as inhibition of dextromethorphan O-demethylation using dextromethorphan as substrate preincubated for 5 mins followed by NADPH addition by UPLC-MS/MS analysis; type: ADME
Chain of Cytochrome P450 2D6 (P10635 whole entry): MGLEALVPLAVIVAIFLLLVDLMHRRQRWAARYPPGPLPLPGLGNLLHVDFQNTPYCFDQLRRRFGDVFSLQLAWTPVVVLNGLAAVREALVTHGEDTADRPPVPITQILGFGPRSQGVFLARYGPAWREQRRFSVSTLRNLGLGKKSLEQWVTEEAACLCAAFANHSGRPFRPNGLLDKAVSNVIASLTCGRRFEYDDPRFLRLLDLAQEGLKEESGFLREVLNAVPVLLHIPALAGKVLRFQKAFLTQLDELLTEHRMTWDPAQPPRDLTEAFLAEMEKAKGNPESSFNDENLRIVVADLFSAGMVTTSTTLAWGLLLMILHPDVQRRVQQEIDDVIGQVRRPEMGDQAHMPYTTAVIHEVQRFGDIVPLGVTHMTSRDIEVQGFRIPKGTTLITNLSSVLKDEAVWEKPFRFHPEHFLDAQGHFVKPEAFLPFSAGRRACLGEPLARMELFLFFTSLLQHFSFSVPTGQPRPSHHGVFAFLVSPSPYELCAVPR

[13] = Dose normalized Cmax in rat plasma at 20 mg/kg, po administered as LKT formulation; type: ADME, organism-based; settings: in vivo
[14] = Dose normalized AUC in rat plasma at 20 mg/kg, po administered as LKT formulation; type: ADME, organism-based; settings: in vivo
[15] = rat, in vivo, po, 5.73 mg/kg, 24 h
[16] = rat, in vivo, po, 9.6 mg/kg, 24 h
[17] = Tmax in Sprague-Dawley rat plasma at 2.03 mg/kg, po administered as LKT formulation measured for 24 hrs by UPLC-MS/MS analysis; type: ADME, organism-based; method in brief: as §1
[18] = Cmax in Sprague-Dawley rat plasma at 2.03 mg/kg, po administered as LKT formulation measured for 24 hrs by UPLC-MS/MS analysis; type: ADME, organism-based; design: route oral, dose 2.03 mg/kg, time 24 hrs; method in brief: as §1
[19] = AUC(0 to 24 hrs) in Sprague-Dawley rat plasma at 2.03 mg/kg, po administered as LKT formulation measured for 24 hrs by UPLC-MS/MS analysis; type: ADME, organism-based; design: route oral, time 24 hrs, dose 2.03 mg/kg
[20] = Dose normalized Cmax in Sprague-Dawley rat plasma at 2.03 mg/kg, po administered as LKT formulation measured for 24 hrs by UPLC-MS/MS analysis; type: ADME, organism-based; settings: in vivo; method in brief: as §1
[21] = Dose normalized AUC(0 to 24 hrs) in Sprague-Dawley rat plasma at 2.03 mg/kg, po administered as LKT formulation measured for 24 hrs by UPLC-MS/MS analysis; type: ADME, organism-based; settings: in vivo
[22] = Tmax in Sprague-Dawley rat plasma at 2.24 mg/kg, po administered as OPMS liquid formulation measured for 24 hrs by UPLC-MS/MS analysis; type: ADME, organism-based; method in brief: as §1
[23] = Cmax in Sprague-Dawley rat plasma at 2.24 mg/kg, po administered as OPMS liquid formulation measured for 24 hrs by UPLC-MS/MS analysis; type: ADME, organism-based; design: route oral, dose 2.24 mg/kg, time 24 hrs; method in brief: as §1
[24] = AUC(0 to 24 hrs) in Sprague-Dawley rat plasma at 2.24 mg/kg, po administered as OPMS liquid formulation measured for 24 hrs by UPLC-MS/MS analysis; type: ADME, organism-based; design: route oral, time 24 hrs, dose 2.24 mg/kg
[25] = Dose normalized Cmax in Sprague-Dawley rat plasma at 2.24 mg/kg, po administered as OPMS liquid formulation measured for 24 hrs by UPLC-MS/MS analysis; type: ADME, organism-based; settings: in vivo; method in brief: as §1
[26] = Dose normalized AUC(0 to 24 hrs) in Sprague-Dawley rat plasma at 2.24 mg/kg, po administered as OPMS liquid formulation measured for 24 hrs by UPLC-MS/MS analysis; type: ADME, organism-based; settings: in vivo
[27] = Tmax in Sprague-Dawley rat plasma at 1.1 mg/kg, po administered as LKT formulation measured for 24 hrs by UPLC-MS/MS analysis; type: ADME, organism-based; method in brief: as §1
[28] = Cmax in Sprague-Dawley rat plasma at 1.1 mg/kg, po administered as LKT formulation measured for 24 hrs by UPLC-MS/MS analysis; type: ADME, organism-based; design: route oral, dose 1.1 mg/kg, time 24 hrs; method in brief: as §1
[29] = Tmax in Sprague-Dawley rat plasma at 1.77 mg/kg, po administered as OPMS liquid formulation measured for 24 hrs by UPLC-MS/MS analysis; type: ADME, organism-based; method in brief: as §1
[30] = Cmax in Sprague-Dawley rat plasma at 1.77 mg/kg, po administered as OPMS liquid formulation measured for 24 hrs by UPLC-MS/MS analysis; type: ADME, organism-based; design: route oral, time 24 hrs, dose 1.77 mg/kg; method in brief: as §1
[31] = Plasma concentration in Sprague-Dawley rat at 1.1 mg/kg, po administered as LKT formulation measured within 1 hrs by UPLC-MS/MS analysis; type: ADME, organism-based; method in brief: as §1
[32] = Plasma concentration in Sprague-Dawley rat at 1.77 mg/kg, po administered as OPMS liquid formulation measured within 1 hrs by UPLC-MS/MS analysis; type: ADME, organism-based; method in brief: as §1

COC(=O)C1=CO[C@@H](C)[C@H]2CN3CC[C@]4(C(=O)Nc5ccccc54)[C@@H]3C[C@H]12
Drug recovery [1]: > 90%
Drug recovery [2]: > 80%

CC[C@@H]1CN2CCc3c([nH]c4cccc(OC)c34)[C@@H]2C[C@@H]1/C(=C\OC)C(=O)OC
AUC(0-t) at 24 h [3]: 0.48 µg·h/mL
Tmax [4]: 3.1 h
Cmax [5]: 0.112 µg/mL
AUC(0-t) at 24 h [6]: 1.31 µg·h/mL
AUC/dose [7]: 136.1 kg·ng·h/mL/mg
Cmax/dose [8]: 11.7 kg·ng/mL/mg
Tmax [9]: 1.3 h
Cmax [10]: 0.0638 µg/mL
Cmax/dose [11]: 11.1 kg·ng/mL/mg
AUC/dose [12]: 83.7 kg·ng·h/mL/mg
pKi (Cytochrome P450 2D6): 5.96
Cmax/dose [13]: 0.0465 µg/mL
AUC/dose [14]: 213.1 kg·ng·h/mL/mg
Drug recovery [1]: > 90%
Drug recovery [2]: > 80%
Drug metabolism [15]: 3.4%
Drug metabolism [16]: 3.1%

CC[C@@H]1CN2CCc3c([nH]c4cccc(OC)c34)[C@H]2C[C@@H]1/C(=C\OC)C(=O)OC
Tmax [17]: 1.8 h
Cmax [18]: 0.0211 µg/mL
AUC(0-t) at 24 h [19]: 0.107 µg·h/mL
Cmax/dose [20]: 10.4 kg·ng/mL/mg
AUC/dose [21]: 52.9 kg·ng·h/mL/mg
Tmax [22]: 3.2 h
Cmax [23]: 0.0238 µg/mL
AUC(0-t) at 24 h [24]: 0.223 µg·h/mL
Cmax/dose [25]: 10.8 kg·ng/mL/mg
AUC/dose [26]: 101.2 kg·ng·h/mL/mg
Drug recovery [1]: > 90%
Drug recovery [2]: > 80%

C=C[C@H]1CN2CCc3c([nH]c4cccc(OC)c34)[C@@H]2C[C@@H]1/C(=C\OC)C(=O)OC
Tmax [27]: 0.167 h
Cmax [28]: 0.0053 µg/mL
Tmax [29]: 5 min
Cmax [30]: 0.002 µg/mL
concentration at 1 h [31]: < 0.001 µg/mL
concentration at 1 h [32]: < 0.001 µg/mL
Drug recovery [1]: > 90%
Drug recovery [2]: > 80%

CC[C@@H]1CN2CC[C@@]3(C(=O)Nc4cccc(O)c43)[C@H]2C[C@@H]1/C(=C\OC)C(=O)OC
Drug recovery [1]: > 90%
Drug recovery [2]: > 80%
